The text below walks through data of ChEMBL document CHEMBL4725282, “Discovery of a Conformationally Constrained Oxazolidinone with Improved Safety and Efficacy Profiles for the Treatment of Multidrug-Resistant Tuberculosis” (J Med Chem, 2020).

As a reminder, the half-life is the time needed for the level to fall by half in the phase considered. Read a low half-life as rapid decline. What is called IC50 is the midpoint of a concentration-inhibition curve. A low value points to inhibition by little substance. In general, Vd refers to the apparent volume that relates the amount in the body to the concentration in plasma or blood.

Data set [1] can be described thus: Half life in Sprague-Dawley rat hepatocytes at 2 uM by LC-MS/MS analysis. It counts as ADME, cell-based, Hepatocyte. In short, it runs like this: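 Hepatocytes (male CD-1 mouse, male SD rat, male beagle dog, male cynomolgus monkey, pooled human), final 1 μM compound and 1 million cells/mL, made by mixing 2 μM compound with 2 million cells/mL. Incubated at 37 °C in a CO2 incubator; sampled at 0, 15, 30, 60, 90 and 120 min. Quenched with methanol/ACN containing 0.1% formic acid. Parent remaining measured by LC-MS/MS.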

The target in data set [2] is Cytochrome P450 2D6 (Homo sapiens, UniProt P10635). Put plainly: Inhibition of CYP2D6 in human liver microsomes after 20 mins by LC-MS/MS analysis. It counts as ADME. In a few lines: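 Human liver microsomes (0.2 mg/mL) in phosphate buffer, 20 min incubation with compound at 0.1-50 μM alongside isoform-specific substrates and a positive control. Substrate remaining monitored by LC-MS/MS at each concentration; IC50 derived.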
Background: Liver microsomes are vesicles of endoplasmic reticulum, rich in cytochrome P450 enzymes.

A short description of data set [3]: Volume of distribution in Balb/c mouse at 2.5 mg/kg, iv by LC-MS/MS analysis. It is filed as ADME, organism-based. The conditions noted are these: in vivo.
A short description of data set [4]: Genotoxicity in CHO-WBL cells assessed as chromosome aberration at 20 to 150 ug/ml measured after 20 hrs in absence of S9 fraction by Giemsa staining based. It is filed as toxicity, cell-based, Cricetulus griseus. The conditions noted are these: chinese hamster, dose 20-150 µg/ml. In short, it runs like this:
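CHO-WBL cells in McCoy's 5A with 10% FBS, seeded 20-24 h before treatment. Compound in DMSO, with or without serum-free S-9 mix. Treatment either 3 h, then HBSS wash and 17 h further culture, or 20 h; harvest at 20 h from treatment start. Colcemid 0.1 μg/mL for the final 2 h, hypotonic KCl, methanol:acetic acid fixation, Giemsa stain. 300 metaphases per concentration (150 per duplicate flask) scored.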

A short description of data set [5]: Toxicity in female Sprague-Dawley rat assessed as mortality at 50 to 450 mg/kg/day, po administered for 4 weeks. It is filed as organism-based. The conditions noted are these: in vivo, 672 h, dose 50-450 mg/kg/day. In a few lines: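 SD rats, 6-7 weeks old (96 in total), split into vehicle, 50, 150 and 450 mg/kg/day groups of 12 females and 12 males each, given oral doses once daily for 4 weeks, then 2 weeks of recovery. Mortality, body weight, food intake, eyes, urine and neuropsychic signs were observed. Organ and bone marrow histopathology was done on 8 rats per sex per group after the last dose and on the remaining 4 per sex after 14 days of recovery.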

Data set [6] can be described thus: Toxicity in female Sprague-Dawley rat assessed as body weight loss at 50 to 450 mg/kg/day, po administered for 4 weeks followed by 2 week recovery period measured at 1 week interval. It is filed as organism-based. The conditions noted are these: in vivo, 672 h, dose 50-450 mg/kg/day. In a few lines:
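SD rats, 6-7 weeks, 12 male and 12 female per group. Oral dosing once daily at 50, 150 or 450 mg/kg/day or vehicle for 4 weeks, then 2-week recovery. 8 per sex dissected after last dose, remaining 4 per sex after 14-day recovery. Body weight, urine, food intake and clinical signs monitored.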

The nature of data set [7]: Toxicity in male Sprague-Dawley rat assessed as effect on food consumption at 50 to 450 mg/kg/day, po administered for 4 weeks followed by 2 week recovery period measured at 1 week interval. It counts as organism-based. The conditions noted are these: in vivo, 672 h, dose 50-450 mg/kg/day.
Data set [8] in a line: Toxicity in male Sprague-Dawley rat assessed as changes in neuropsychic symptoms at 50 to 450 mg/kg/day, po administered for 4 weeks measured during last 24 hrs of treatment period. It counts as organism-based. The conditions noted are these: in vivo, 672 h, dose 50-450 mg/kg/day.
Data set [9] is described as follows: Toxicity in female Sprague-Dawley rat assessed as change in red blood cell count at 50 mg/kg/day, po administered for 4 weeks followed by 2 week recovery period (Rvb =7.32 +/- 0.20 10^12/L). The conditions noted are these: in vivo, 672 h. It counts as organism-based.
The nature of data set [10]: Toxicity in female Sprague-Dawley rat assessed as change in hemoglobin count at 50 mg/kg/day, po administered for 4 weeks followed by 2 week recovery period (Rvb =136 +/- 7 g/L). It is filed as organism-based. The conditions noted are these: in vivo, 672 h.
The nature of data set [11]: Toxicity in female Sprague-Dawley rat assessed as change in mean platelet volume at 150 mg/kg/day, po administered for 4 weeks followed by 2 week recovery period (Rvb =7.1 +/- 0.5 fL). It is filed as organism-based. The conditions noted are these: in vivo, 672 h.
Data set [12] can be described thus: Toxicity in female Sprague-Dawley rat assessed as change in reticulocyte level at 450 mg/kg/day, po administered for 4 weeks followed by 2 week recovery period (Rvb =2.85 +/- 0.53 %). It is filed as organism-based. The conditions noted are these: in vivo, 672 h.

SMILES strings stand for the structures. A value given as a limit tells only on which side of the number the result lay.

Chain of Cytochrome P450 2D6 (P10635 whole entry, canonical isoform): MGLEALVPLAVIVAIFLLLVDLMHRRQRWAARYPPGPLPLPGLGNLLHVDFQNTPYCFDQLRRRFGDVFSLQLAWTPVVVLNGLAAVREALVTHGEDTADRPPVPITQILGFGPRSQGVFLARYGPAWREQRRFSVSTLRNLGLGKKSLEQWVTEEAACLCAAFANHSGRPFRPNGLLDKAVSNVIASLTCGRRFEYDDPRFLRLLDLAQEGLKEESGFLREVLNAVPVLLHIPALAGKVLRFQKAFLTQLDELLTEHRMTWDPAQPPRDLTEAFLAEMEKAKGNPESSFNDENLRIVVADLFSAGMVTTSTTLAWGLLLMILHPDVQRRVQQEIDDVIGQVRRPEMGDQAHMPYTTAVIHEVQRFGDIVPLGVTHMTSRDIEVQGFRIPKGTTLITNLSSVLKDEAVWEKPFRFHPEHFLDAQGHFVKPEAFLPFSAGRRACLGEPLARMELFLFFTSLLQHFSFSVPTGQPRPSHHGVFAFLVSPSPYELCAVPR

In turn, `CC(=O)NC[C@@H]1OC(=O)N2c3cc(F)c(N4CCSCC4)cc3OC[C@@H]12` came in with a half-life at 2 µM in [1] of 1.67 h. In [2], this compound registered an IC50 greater than 50 µM. Also, the Vd in [3] turned out to be 2.72 L/kg. The Activity entry is on record as “Non-Toxic” in data set [4]; “Non-Toxic” in data set [5]; “Non-Toxic” in data set [6]; “Non-Toxic” in data set [7]; “Non-Toxic” in data set [8]; 6.85 10^12/L in data set [9]. For the same compound, the Activity is on record as 126 g/L in data set [10], 7.4 fL in data set [11] and 2.93% in data set [12].
